The source made the active and inactive calls. The calls are words filed in the database; no cut-off is given here.
Columns and labels:
[1] = tested on: MV4-11; experiment: Induction of apoptosis in human MV4-11 cells assessed as early apoptotic cells at 0.5 uM after 24 hrs by annexin V-FITC/propidium iodide staining-based flow cytometric method (reference value: 3.54%); format: functional
[2] = biological target: T1, Receptor-type tyrosine-protein kinase FLT3 (Homo sapiens, UniProt P36888); experiment: Inhibition of human FLT3 using EAIYAAPFAKKK as substrate preincubated for 20 mins followed by [gamma-33P]-ATP addition measure after 120 mins by filter binding method
T1 sequence (P36888 whole entry): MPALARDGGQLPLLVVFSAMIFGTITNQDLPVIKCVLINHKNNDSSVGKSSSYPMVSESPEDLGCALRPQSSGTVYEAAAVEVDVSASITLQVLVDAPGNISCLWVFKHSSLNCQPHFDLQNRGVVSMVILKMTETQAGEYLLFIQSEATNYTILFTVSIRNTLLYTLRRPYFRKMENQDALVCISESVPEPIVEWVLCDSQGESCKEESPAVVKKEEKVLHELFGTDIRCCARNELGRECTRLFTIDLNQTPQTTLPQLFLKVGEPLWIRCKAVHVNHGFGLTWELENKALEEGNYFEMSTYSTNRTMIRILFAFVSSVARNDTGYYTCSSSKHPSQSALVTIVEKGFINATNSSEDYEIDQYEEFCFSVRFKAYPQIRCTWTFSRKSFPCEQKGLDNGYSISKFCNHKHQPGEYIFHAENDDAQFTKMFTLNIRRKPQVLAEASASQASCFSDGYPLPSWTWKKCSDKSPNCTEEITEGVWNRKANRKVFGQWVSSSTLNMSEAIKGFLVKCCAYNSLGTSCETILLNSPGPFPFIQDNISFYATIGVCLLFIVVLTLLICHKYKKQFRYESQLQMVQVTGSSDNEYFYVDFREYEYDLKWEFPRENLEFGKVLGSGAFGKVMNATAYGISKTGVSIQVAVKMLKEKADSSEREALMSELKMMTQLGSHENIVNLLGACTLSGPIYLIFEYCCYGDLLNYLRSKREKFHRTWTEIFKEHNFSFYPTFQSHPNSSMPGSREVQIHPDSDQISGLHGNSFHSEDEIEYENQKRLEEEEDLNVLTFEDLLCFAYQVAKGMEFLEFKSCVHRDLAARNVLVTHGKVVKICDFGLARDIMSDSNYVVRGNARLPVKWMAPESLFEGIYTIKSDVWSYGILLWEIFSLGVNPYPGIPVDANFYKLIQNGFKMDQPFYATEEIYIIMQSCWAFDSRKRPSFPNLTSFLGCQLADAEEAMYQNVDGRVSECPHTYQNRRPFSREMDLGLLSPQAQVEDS
How it was run: (§1)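 Compound preincubated with kinase 20 min at room temperature. Filter-binding read-out, curve-fitted IC50; mean ± SD of three independent experiments.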

[3] = Intrinsic clearance in dog liver microsomes by LC-MS/MS analysis; format: ADME, Canis lupus familiaris, microsome; settings: read-out: CLH
[4] = Intrinsic clearance in cynomolgus monkey liver microsomes by LC-MS/MS analysis; format: ADME, Macaca fascicularis, microsome; settings: read-out: CLH
[5] = tested on: MV4-11; experiment: Induction of apoptosis in human MV4-11 cells assessed as early apoptotic cells at 2 uM after 24 hrs by annexin V-FITC/propidium iodide staining-based flow cytometric method (reference value: 3.54%); format: functional
[6] = Terminal half life in dog liver microsomes by LC-MS/MS analysis; format: ADME, Canis lupus familiaris, microsome; settings: read-out: beta t1/2 (converted)
How it was run: (§2)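 Metabolic stability measured by incubating compound in human, rat, mouse, dog and monkey liver microsomes. Terminal t1/2 determined.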

[7] = biological target: Receptor-type tyrosine-protein kinase FLT3 (Homo sapiens) (UniProt P36888); experiment: Inhibition of FLT3 phosphorylation in human MV4-11 cells assessed as decrease in STAT5 phosphorylation at 0.02 to 1 uM after 24 hrs by Western blot analysis; format: cell-based
How it was run: (§3)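 MV4-11 cells treated with increasing concentrations of compound for 24 h. Lysates immunoblotted for phosphorylated FLT3, STAT5, ERK, AKT and Rb.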

[8] = tested on: MV4-11; experiment: Antitumor activity against human MV4-11 cells xenografted in nu/nu mouse assessed as tumor regression at 40 mg/kg, iv qd measured on day 21 relative to vehicle-treated control; format: functional
How it was run: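 Female nu/nu mice bearing MV4-11 xenografts; dosing began once tumors reached 200 mm3. Given iv once daily for 21 days, with a vehicle-only group. Body weight and tumor size tracked relative to initial values, set as 100%. Tumors weighed at the end of the 22-day treatment period.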

[9] = tested on: HCT-116; experiment: Growth inhibition of human HCT116 cells after 72 hrs by CellTiter-Glo assay; format: functional; settings: HCT-116, 72 h
[10] = Terminal half life in cynomolgus monkey liver microsomes by LC-MS/MS analysis; format: ADME, Macaca fascicularis, microsome; settings: read-out: beta t1/2 (converted); how it was run: as §2
[11] = tested on: MV4-11; experiment: Antitumor activity against human MV4-11 cells xenografted in nu/nu mouse assessed as tumor regression at 15 mg/kg, iv qd measured on day 21 relative to vehicle-treated control; format: functional
[12] = tested on: MGC-803; experiment: Growth inhibition of human MGC803 cells after 72 hrs by CellTiter-Glo assay; format: functional; settings: MGC-803, 72 h
[13] = tested on: MCF7; experiment: Growth inhibition of human MCF7 cells after 72 hrs by CellTiter-Glo assay; format: functional; settings: MCF7, 72 h
[14] = tested on: MV4-11; experiment: Growth inhibition of human MV4-11 cells after 72 hrs by CellTiter-Glo assay; format: functional, cell-based; settings: MV4-11, 72 h
How it was run: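 MV4-11 cells grown in IMDM with 10% FBS, 2% L-glutamine and 1% pen/strep at 37 °C, 5% CO2. Seeded at 10000 cells/well and exposed to compound at various concentrations for 72 h. Viability read by CellTiter-Glo luminescence.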

[15] = Terminal half life in human liver microsomes by LC-MS/MS analysis; format: ADME, microsome; settings: read-out: beta t1/2 (converted); how it was run: as §2
[16] = biological target: Receptor-type tyrosine-protein kinase FLT3 (Homo sapiens) (UniProt P36888); experiment: Inhibition of FLT3 phosphorylation in human MV4-11 cells assessed as decrease in AKT phosphorylation at 0.02 to 1 uM after 24 hrs by Western blot analysis; format: cell-based; how it was run: as §3
[17] = tested on: MV4-11; experiment: Cell cycle arrest in human MV4-11 cells assessed as accumulation at G0/G1 phase after 24 hrs by propidium iodide/BrdU staining-based flow cytometric method; format: functional
How it was run: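 Cells treated with compound for 24 h, then fixed. Double-stained with propidium iodide and BrdU for flow cytometric analysis of cell cycle distribution.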

[18] = Intrinsic clearance in rat liver microsomes by LC-MS/MS analysis; format: ADME, microsome; settings: read-out: CLH
[19] = tested on: MV4-11; experiment: Antitumor activity against human MV4-11 cells xenografted in nu/nu mouse assessed as tumor regression at 30 mg/kg, iv qd measured on day 21 relative to vehicle-treated control; format: functional
[20] = tested on: NCI-H82; experiment: Growth inhibition of human NCI-H82 cells after 72 hrs by CellTiter-Glo assay; format: functional; settings: NCI-H82, 72 h
[21] = Terminal half life in mouse liver microsomes by LC-MS/MS analysis; format: ADME, microsome; settings: read-out: beta t1/2 (converted); how it was run: as §2
[22] = tested on: MV4-11; experiment: Induction of apoptosis in human MV4-11 cells assessed as late apoptotic cells at 0.5 uM after 24 hrs by annexin V-FITC/propidium iodide staining-based flow cytometric method (reference value: 2.54%); format: functional
[23] = biological target: CDK2/Cyclin A1 (Homo sapiens, UniProt P24941); experiment: Inhibition of human CDK2/Cyclin A1 using histone H1 as substrate preincubated for 20 mins followed by [gamma-33P]-ATP addition measure after 120 mins by filter binding method; format: protein-complex assay; how it was run: as §1

CN1CCN(Cc2ccc(NC(=O)c3n[nH]cc3Nc3ncnc4[nH]ccc34)cc2)CC1
Activity [1]: 28.54%
IC50 [2]: 0.27 to 0.28 nM
CLint scaled [3]: 129 mL/min/kg
CLint scaled [4]: 36.5 mL/min/kg
Activity [5]: 54.13%
half-life [6]: 15.4 min
inhibition [7]: Active
Activity [8]: 81.33%
GI50 [9]: 90 nM
half-life [10]: 51.3 min
Activity [11]: -6.11%
GI50 [12]: 370 nM
GI50 [13]: 2840 nM
IC50 [14]: 8 nM
half-life [15]: 103 min
inhibition [16]: Active
Activity [17]: Dose-dependent effect
CLint scaled [18]: 40.3 mL/min/kg
Activity [19]: 78.95%
GI50 [20]: 110 nM
half-life [21]: 39.6 min
Activity [22]: 13.44%
IC50 [23]: 2.47 nM
